Series [1] has as its system 4T1. The series is described as follows: Inhibition of metastasis in mouse 4T1 cells assessed as formation of pseudopods at 10^-5 mM incubated for 24 hrs by SEM analysis. The series is classed as functional, cell-based. In outline: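 4T1 cells treated 24 h, then imaged by scanning electron microscopy for pseudopod formation. Dendrimers were tested at 0.2 mM and the reference at 10–5 mM.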

For series [2], the system named is 4T1. In words: Antiinvasive activity in mouse 4T1 cells assessed as cell invasion rate at 10^-5 mM incubated for 24 hrs by crystal violet staining based matrigel invasion assay relative to control. The settings on record: 4T1, 24 h.
Series [3] relates to 4T1. In words: Inhibition of cell migration in mouse 4T1 cells assessed as migration frequency at 10^-5 mM incubated for 24 hrs by crystal violet staining based transwell assay relative to control. The class given is functional. Set-up: scale not given: the % may be the effect or the level left. Summed up:
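Transwell migration assay on 4T1 cells after 24 h treatment. Rate was quantified from cell numbers on the underside of the porous membrane. Mean ± SD, n = 3.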

Series [4] has as its system 4T1. In words: Induction of apoptosis in mouse 4T1 cells assessed as viable cells at 10^-3 mM incubated for 24 hrs by Annexin V-FITC/PI based FACS analysis (reference value: 92.2%). The class given is functional. The settings on record: 4T1, 24 h, read-out: Activity.
Series [5] has as its system 4T1. The series is described as follows: Induction of cell cycle arrest in mouse 4T1 cells assessed as accumulation at G2/M phase at 10^-3 mM incubated for 24 hrs by PI staining based flow cytometric analysis (reference value: 19.82%). The class given is functional. Background: In flow cytometry, cells or beads pass a laser one at a time.
Series [6] deals with 4T1. In words: Antiproliferative activity against mouse 4T1 cells incubated for 24 hrs by MTT assay. The series is classed as functional, cell-based. The settings on record: 4T1, 24 h. Summed up:
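MTT viability assay on 4T1 cells after 24 h treatment. Concentrations included 0.1 mM and 0.2 mM, and IC50 was taken from the viability curve. Mean ± SD, n = 6.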
(In general: Tetrazolium dyes change colour on reduction, which living cells bring about.)

Series [7] relates to 4T1. In words: Induction of apoptosis in mouse 4T1 cells assessed as early apoptotic cells at 10^-3 mM incubated for 24 hrs by Annexin V-FITC/PI based FACS analysis (reference value: 0.76%). The series is classed as functional.
Series [8] deals with 4T1. The series is described as follows: Induction of apoptosis in mouse 4T1 cells assessed as necrotic cells at 10^-3 mM incubated for 24 hrs by Annexin V-FITC/PI based FACS analysis (reference value: 0.47%). The class given is functional.
A further series has as its system Erythrocyte. In words: Hemolytic activity in BALB/c mouse RBC at 3.2 mM incubated for 2 hrs by UV-Vis spectrophotometric analysis. The series is classed as ADME, cell-based. Particulars: 3200 µM. Summed up: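 Hemolysis assay on red blood cells with dendrimers up to 3.2 mM. Result is expressed as hemolysis rate, with under 5% taken as acceptable.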
Series [9] concerns 4T1. The series is described as follows: Inhibition of metastasis in mouse 4T1 cells assessed as disruption in F-actin arrangement at 10^-5 mM incubated for 24 hrs by Hoechst 33342 staining based confocal laser scanning microscopic method. The class given is functional, cell-based. Summed up: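 After 24 h treatment, 4T1 cells were stained with Alexa Fluor 488 phalloidin for F-actin and Hoechst 33342 for nuclei, then imaged by fluorescence microscopy to assess cytoskeleton and cell morphology.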

Series [10] concerns 4T1. In words: Antitumour activity against mouse 4T1 cells xenografted in BALB/c mouse assessed as increase in cytotoxic tumor cell death at 10 mg/kg administered intratumorally and measured after 24 days by H and E staining based inverted optical microscopic method. The class given is functional, organism-based. Summed up: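 BALB/c mice bearing subcutaneous 4T1 tumours received 6 doses at 10 mg/kg body weight, matched for YSL monomer molar amount, with saline as control. Tumour sections were stained for H&E, CD31, Ki-67 and TUNEL. n = 5.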

For series [11], the system named is 4T1. The series is described as follows: Induction of cell death in mouse 4T1 cells incubated for 24 hrs by PI staining based inverted microscopic method. The class given is functional. Summed up: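 Live–dead staining of 4T1 cells after 24 h exposure to 0.4 mM, read by PI staining. A 0.8 mM level was also examined.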
Series [12] concerns 4T1. The series is described as follows: Induction of cell cycle arrest in mouse 4T1 cells assessed as accumulation at S phase at 10^-3 mM incubated for 24 hrs by PI staining based flow cytometric analysis (Rvb =42.35%). The class given is functional. The settings on record: at 0.001 mM.
Series [13] has as its system 4T1. The series is described as follows: Induction of cell cycle arrest in mouse 4T1 cells assessed as accumulation at G0/G1 phase at 10^-3 mM incubated for 24 hrs by PI staining based flow cytometric analysis (reference value: 37.78%). The class given is functional.
Series [14] has as its system 4T1. The series is described as follows: Induction of apoptosis in mouse 4T1 cells assessed as late apoptotic cells at 10^-3 mM incubated for 24 hrs by Annexin V-FITC/PI based FACS analysis (reference value: 6.62%). The class given is functional.
The subject of series [15] is 4T1. The series is described as follows: Inhibition of cell migration in mouse 4T1 cells assessed as wound closure rate at 10^-5 mM measured up to 36 hrs by inverted optical microscopic method based wound healing assay (reference value: 82%). The class given is functional. On the set-up: scale not given: the % may be the effect or the level left. Particulars: at 10 nM.

What is called IC50 is the concentration at which inhibition is half-maximal.

Calls of active or inactive are those of the source. The rule behind the calls is not given here.

For `CC(=O)O[C@H]1C(=O)[C@@]2(C)[C@H]([C@H](OC(=O)c3ccccc3)[C@]3(O)C[C@H](OC(=O)[C@H](O)[C@@H](NC(=O)c4ccccc4)c4ccccc4)C(C)=C1C3(C)C)[C@]1(OC(C)=O)CO[C@@H]1C[C@@H]2O` [PACLITAXEL], in the series with 4T1 [1], the inhibition result is “inactive”. In addition, the invasion rate at 0.01 µM with 4T1 [2] came to 34%. In addition, the Activity in the series on 4T1 [3] is 30%; with 4T1 [5], 13.02%; with 4T1 [7], 0.77%; in the series with 4T1 [8], 0.62%; in the series on Erythrocyte, “Non-Toxic”; in the series on 4T1 [11] it was “Dose-dependent effect”. The Activity in the series with 4T1 [12] came out at 44.64%; in the series with 4T1 [13] it was 42.35%; with 4T1 [14], 36.9%; in the series with 4T1 [15], 43%. Moreover, the viability at 1 µM in the series with 4T1 [4] was determined as 61.7%. The IC50 in the series on 4T1 [6] turned out to be 1 µM. Also, the inhibition entry in the series with 4T1 [9] was “Active”. For the same compound, the result in the series with 4T1 [10] was Active.

(Values after ChEMBL document CHEMBL4406918, “Inhibitory Effects of Multivalent Polypeptides on the Proliferation and Metastasis of Breast Cancer Cells” (ACS Med Chem Lett, 2019).)
